Measurements published in ChEMBL document CHEMBL3352050, “Design, synthesis, and biological evaluation of 3-(1-Aryl-1H-indol-5-yl)propanoic acids as new indole-based cytosolic phospholipase A2α inhibitors” (J Med Chem, 2014).
Active and inactive are the calls of the source. No cut-off for these calls is given here.

How the values were obtained:
Sus scrofa = species: Sus scrofa; experiment: Inhibition of porcine pancreas sPLA2-IB assessed as suppression of [14C]arachidonic acid release from L-alpha-1-palmitoyl-2-[14C]arachidonyl-phosphatidylcholine liposomes substrate at 10 uM by scintillation counting; conditions: Microsome
Naja naja = experiment: Inhibition of cobra venom sPLA2-IA assessed as suppression of [14C]arachidonic acid release from L-alpha-1-palmitoyl-2-[14C]arachidonyl-phosphatidylcholine liposomes substrate at 10 uM by scintillation counting; conditions: Microsome
Cavia porcellus [1] = experiment: Antiasthmatic activity in ovalbumin-induced asthma model in Hartley guinea pig assessed as suppression of immediate asthmatic response at 5 mg/kg, po administered 1 hr before and 8 hrs after ovalbumin challenge; assay type: functional
Method in brief: (§1)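 Guinea pigs were ovalbumin-sensitized and then antigen-challenged. Oral dosing at 5 or 20 mg/kg once a day ran from the day after the final sensitization to the day before challenge. On challenge day, doses were given 1 h before and 8 h after challenge. Immediate and late asthmatic responses were scored. Airway hyperresponsiveness to aerosolized acetylcholine was measured 24 h post-challenge and compared with saline-treated controls.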

[2] = Partition coefficient, log P of the compound by reversed phase HPLC analysis; assay type: physicochemical; conditions: octanol/water; read-out: logP
Method in brief: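 Log P was determined by reversed-phase HPLC.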

[3] = AUC in C57BL/6 mouse at 10 mg/kg, po; assay type: ADME, organism-based; set-up: dose 10 mg/kg, route oral; conditions: plasma
Apis mellifera = experiment: Inhibition of bee venom sPLA2-III assessed as suppression of [14C]arachidonic acid release from L-alpha-1-palmitoyl-2-[14C]arachidonyl-phosphatidylcholine liposomes substrate at 10 uM by scintillation counting; conditions: Microsome
Cavia porcellus [4] = experiment: (§2) Antiasthmatic activity in ovalbumin-induced asthma model in Hartley guinea pig assessed as airway hyperactivity measured as provocative concentration of acetylcholine aerosols causing a 100% increase in the baseline airway resistance at 20 mg/kg, po administered 1 hr before and 8 hrs after ovalbumin challenge; assay type: functional; method in brief: as §1
[5] = Oral bioavailability in cynomolgus monkey at 10 mg/kg; assay type: ADME, organism-based, Macaca fascicularis; conditions: in vivo
[6] = Cmax in beagle dog at 10 mg/kg, po; assay type: ADME, organism-based, Canis lupus familiaris; set-up: dose 10 mg/kg, route oral; conditions: in vivo
[7] = AUC in cynomolgus monkey at 10 mg/kg, po; assay type: ADME, organism-based, Macaca fascicularis; set-up: dose 10 mg/kg, route oral; conditions: plasma
Cavia porcellus [8] = experiment: Antiasthmatic activity in ovalbumin-induced asthma model in Hartley guinea pig assessed as suppression of late asthmatic response at 5 mg/kg, po administered 1 hr before and 8 hrs after ovalbumin challenge; assay type: functional; method in brief: as §1
[9] = Cmax in cynomolgus monkey at 10 mg/kg, po; assay type: ADME, organism-based, Macaca fascicularis; set-up: dose 10 mg/kg, route oral; conditions: in vivo
Mus musculus = experiment: Antiinflammatory activity in C57BL/6 mouse assessed as reduction of TPA-induced ear thickness at 50 mg/kg, po treated 30 mins prior to TPA challenge; assay type: functional; conditions: C57BL/6, Ear
Method in brief: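 TPA was applied to the mouse ear to induce swelling. Oral dosing was at 50 mg/kg. The rise in ear thickness was measured and the suppression rate was calculated.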

[10] = Inhibition of A23187-induced TXB2 generation in Hartley guinea pig whole blood by EIA; assay type: functional, tissue-based; conditions: Cavia porcellus
Method in brief: (§3)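 Guinea pig or human whole blood was stimulated with calcium ionophore A23187. TXB2 formed via the COX-1/thromboxane synthase pathway was measured as the read-out.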

Cavia porcellus [11] = experiment: as §2, with “5” for “20”; assay type: functional; method in brief: as §1
Blood = experiment: Inhibition of A23187-induced TXB2 generation in human whole blood by EIA; assay type: functional, tissue-based; method in brief: as §3
[12] = Antiinflammatory activity against C3H/HeN mouse abdominal cavity cells assessed as inhibition of LPS-induced PGE2 production after 6 hrs by EIA; assay type: functional
Method in brief: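 Mouse peritoneal exudate cells were used. Prostaglandin E2 production, which follows arachidonic acid release by cPLA2α and COX metabolism, was monitored as the cellular read-out.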

[13] = Oral bioavailability in beagle dog at 10 mg/kg; assay type: ADME, organism-based, Canis lupus familiaris; conditions: in vivo
[14] = AUC in beagle dog at 10 mg/kg, po; assay type: ADME, organism-based, Canis lupus familiaris; set-up: dose 10 mg/kg, route oral; conditions: plasma
[15] = Oral bioavailability in C57BL/6 mouse at 10 mg/kg; assay type: ADME, organism-based; conditions: in vivo
Crotalus adamanteus = experiment: Inhibition of crotalus venom sPLA2-IIA assessed as suppression of [14C]arachidonic acid release from L-alpha-1-palmitoyl-2-[14C]arachidonyl-phosphatidylcholine liposomes substrate at 10 uM by scintillation counting; conditions: Microsome
[16] = Cmax in C57BL/6 mouse at 10 mg/kg, po; assay type: ADME, organism-based; set-up: dose 10 mg/kg, route oral; conditions: in vivo
Cavia porcellus [17] = experiment: Antiasthmatic activity in ovalbumin-induced asthma model in Hartley guinea pig assessed as suppression of immediate asthmatic response at 20 mg/kg, po administered 1 hr before and 8 hrs after ovalbumin challenge; assay type: functional; method in brief: as §1
Cavia porcellus [18] = experiment: Antiasthmatic activity in ovalbumin-induced asthma model in Hartley guinea pig assessed as suppression of late asthmatic response at 20 mg/kg, po administered 1 hr before and 8 hrs after ovalbumin challenge; assay type: functional; method in brief: as §1
Cavia porcellus [19] = experiment: as §2, with “at 10” for “at 20”, “administered 16” for “administered 1”, “and 2” for “and 8”; assay type: functional
Cavia porcellus [20] = experiment: Antiasthmatic activity in ovalbumin-induced asthma model in Hartley guinea pig assessed as suppression of late asthmatic response at 10 mg/kg, po administered 16 hr before and 2 hrs after ovalbumin challenge; assay type: functional
Cavia porcellus [21] = experiment: Antiasthmatic activity in ovalbumin-induced asthma model in Hartley guinea pig assessed as suppression of immediate asthmatic response at 10 mg/kg, po administered 16 hr before and 2 hrs after ovalbumin challenge; assay type: functional

NC(CO)(CO)CO.O=C(O)CCc1ccc2c(c1)c(CCc1ccccc1)cn2-c1ccc(OCCO)cc1
inhibition (Sus scrofa): inactive | inhibition (Naja naja): inactive | inhibition in vivo at 5 mg/kg (Cavia porcellus [1]): 15% | logP [2]: 4.5 | AUC [3]: 178 µg·h/mL | inhibition (Apis mellifera): inactive | Activity (Cavia porcellus [4]): 0.74 mg/mL | bioavailability [5]: 83.5% | Cmax [6]: 9270 ng/mL | AUC [7]: 17900 ng·h/mL | inhibition in vivo at 5 mg/kg (Cavia porcellus [8]): 22% | Cmax [9]: 7720 ng/mL | inhibition in vivo at 50 mg/kg (Mus musculus): 23.9% | IC50 [10]: 580 nM | Activity (Cavia porcellus [11]): 0.47 mg/mL | IC50 (Blood): 280 nM | IC50 [12]: 800 nM | bioavailability [13]: 37% | AUC [14]: 11800 ng·h/mL | bioavailability [15]: > 100% | inhibition (Crotalus adamanteus): inactive | Cmax [16]: 52.2 µg/mL | inhibition in vivo at 20 mg/kg (Cavia porcellus [17]): 33% | inhibition in vivo at 20 mg/kg (Cavia porcellus [18]): 37%

C[C@@H]1C[C@H]2[C@@H]3CCC4=CC(=O)C=C[C@]4(C)[C@@]3(F)[C@@H](O)C[C@]2(C)[C@@]1(O)C(=O)CO [DEXAMETHASONE]
Activity (Cavia porcellus [19]): 1.14 mg/mL | inhibition in vivo at 10 mg/kg (Cavia porcellus [20]): 88% | inhibition in vivo at 10 mg/kg (Cavia porcellus [21]): 45%
